Measurements reported in ChEMBL document CHEMBL4680226, “Design, synthesis, and evaluation of N-phenyl-4-(2-phenylsulfonamido)-benzamides as microtubule-targeting agents in drug-resistant cancer cells, displaying HDAC inhibitory response” (Eur J Med Chem, 2020).
One block for each molecule: values may come before it. Activity calls are given as the source filed them. No cut-off for these calls is given here.

Experiments:
[1] = target: Histone deacetylase 3/Nuclear receptor corepressor 2 (HDAC3/NCoR2) (Homo sapiens, UniProt O15379); test: Inhibition of human recombinant HDAC3/NCOR2 using RHKKAc-AMC as substrate measured after 60 mins by fluorescence assay; format: protein-complex assay
[2] = target: T1, Histone deacetylase 8 (Homo sapiens, UniProt Q9BY41); test: Inhibition of human recombinant HDAC8 using RHKAcKAc-AMC as substrate measured after 60 mins by fluorescence assay
T1 sequence (Q9BY41 whole entry): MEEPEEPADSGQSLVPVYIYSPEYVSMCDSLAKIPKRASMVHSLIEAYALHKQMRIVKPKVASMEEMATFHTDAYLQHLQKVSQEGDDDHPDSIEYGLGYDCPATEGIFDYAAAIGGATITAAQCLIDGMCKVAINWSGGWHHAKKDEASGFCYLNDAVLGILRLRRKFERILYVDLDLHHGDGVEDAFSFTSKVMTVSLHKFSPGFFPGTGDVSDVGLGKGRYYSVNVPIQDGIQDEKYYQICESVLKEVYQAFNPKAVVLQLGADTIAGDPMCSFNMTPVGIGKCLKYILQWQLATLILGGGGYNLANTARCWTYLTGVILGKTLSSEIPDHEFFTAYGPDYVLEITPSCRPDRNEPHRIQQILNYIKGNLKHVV

[3] = target: Histone deacetylase 1 (Homo sapiens, UniProt Q13547); test: Inhibition of recombinant human full-length C-terminal FLAG-His tagged HDAC1 (1 to 482 residues) expressed in Sf21 insect cells using RHK-K(Ac)-AMC as substrate measured after 60 mins by fluorescence assay
[4] = Antiproliferative activity against human KB7D cells incubated for 48 hrs by SRB assay; format: functional
In short: (§1)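 KB parental and resistant sublines kept in RPMI 1640 with 5% FBS at 37 °C, 5% CO2. Cells plated, left overnight, then given graded compound concentrations for 48 h. A time-zero plate was fixed with 10% TCA at dosing. Cells were stained with 0.4% SRB in 1% acetic acid, unbound dye washed off, bound dye dissolved in 10 mM Tris base, and absorbance read at 515 nm.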

[5] = tested on: KB; test: Antiproliferative activity against human KB cells incubated for 48 hrs by SRB assay; format: functional; in short: as §1
[6] = Antiproliferative activity against human KB-VIN cells incubated for 48 hrs by SRB assay; format: functional; conditions: KBVIN; in short: as §1
[7] = target: Histone deacetylase 2 (Homo sapiens, UniProt Q92769); test: Inhibition of recombinant human C-terminal GST-tagged HDAC2 (1 to 488 residues) expressed in baculovirus infected insect cells using RHKKAc-AMC as substrate measured after 60 mins by fluorescence assay
[8] = target: T2, Tubulin (Homo sapiens) (UniProt P68371+Q9H4B7+P0DPH7+P68366+Q13509+Q71U36+P04350+Q3ZCM7+P07437+P68363+Q9BQE3+Q6PEY2+Q13885+Q9BVA1+Q9BUF5); test: Induction of microtubule disruption in human KB-VIN cells at 1 uM measured after 24 hrs by DAPI staining based deconvolution fluorescence microscopic analysis; format: cell-based
In short: (§2)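 Cells on glass coverslips treated 24 h, fixed in 4% paraformaldehyde for 15 min, and permeabilized with 0.5% Triton X-100. Blocked in PBS/2% BSA, stained with anti-beta-tubulin (1:250) and Alexa 488 anti-mouse (1:250), and mounted with DAPI. Imaged by wide-field deconvolution microscopy.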

[9] = tested on: KB-VIN; test: Induction of apoptosis in human KB-VIN cells assessed as increase in activated gammaH2AX expression at 0.1 uM measured after 24 hrs by Western blot analysis; format: functional, cell-based
In short: (§3)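 Resistant KB cells attached overnight, then drug-treated at the stated concentrations and times (24 h or 48 h). Lysates were immunoblotted for cleaved PARP, caspase-3, -8 and -9, and γH2AX, with anti-mouse or anti-rabbit IgG secondaries.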

[10] = tested on: KB-VIN; test: Induction of apoptosis in human KB-VIN cells assessed as increase in cleaved caspase-8 expression at 0.1 uM measured after 24 hrs by Western blot analysis; format: functional, cell-based; in short: as §3
[11] = target: T2, Tubulin (Homo sapiens); test: Induction of microtubule disruption in human KB7D cells assessed as polymerized fraction at 0.01 uM measured after 16 hrs by SDS-PAGE analysis (reference value: 26.4 to 29%); format: cell-based
In short: (§4)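 KB-Vin or KB-7D cells treated 16 h, then lysed 5 min at 37 °C in the dark in hypotonic buffer (1% NP-40, 1 mmol/L MgCl2, 2 mmol/L EGTA, 50 mmol/L Tris-HCl pH 6.8, protease inhibitors). Spun 13000 rpm, 10 min, room temperature. Soluble supernatant and resuspended polymerized pellet run on SDS-PAGE.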

[12] = tested on: KB-VIN; test: Cell cycle arrest in human KB-VIN cells assessed as increase in accumulation at sub-G1 phase at 0.01 to 0.1 uM measured after 24 hrs by propidium iodide staining based flow cytometry; format: functional; conditions: dose 0.01-0.1 µM
In short: (§5)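 Cells seeded at 2.5×10^5 per well and exposed to DMSO or compound for the stated times. They were washed in PBS and fixed overnight in ice-cold 70% ethanol at −20 °C. Staining used propidium iodide 80 µg/mL with 0.1% Triton X-100 and RNase A 100 µg/mL in PBS. DNA content was read by FACScan flow cytometry.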

[13] = tested on: KB-VIN; test: Induction of apoptosis in human KB-VIN cells assessed as increase in cleaved caspase-3 expression at 0.1 uM measured after 48 hrs by Western blot analysis; format: functional, cell-based; in short: as §3
[14] = tested on: KB-VIN; test: Cell cycle arrest in human KB-VIN cells assessed as increase in accumulation at sub-G1 phase at 0.1 uM measured after 48 hrs by propidium iodide staining based flow cytometry; format: functional; in short: as §5
[15] = target: T2, Tubulin (Homo sapiens); test: Induction of microtubule disruption in human KB7D cells assessed as polymerized fraction at 0.1 uM measured after 16 hrs by SDS-PAGE analysis (reference value: 26.4 to 29%); format: cell-based; in short: as §4
[16] = target: T2, Tubulin (Homo sapiens); test: Induction of microtubule disruption in human KB-VIN cells assessed as polymerized fraction at 0.1 uM measured after 16 hrs by SDS-PAGE analysis (reference value: 23.1 to 25.5%); format: cell-based; in short: as §4
[17] = tested on: KB-VIN; test: Induction of apoptosis in human KB-VIN cells assessed as increase in cleaved PARP expression at 0.1 uM measured after 24 hrs by Western blot analysis; format: functional, cell-based; in short: as §3
[18] = tested on: KB-VIN; test: Induction of apoptosis in human KB-VIN cells assessed as increase in cleaved caspase-9 expression at 0.1 uM measured after 48 hrs by Western blot analysis; format: functional, cell-based; in short: as §3
[19] = tested on: KB-VIN; test: Induction of apoptosis in human KB-VIN cells assessed as increase in cleaved caspase-3 expression at 0.1 uM measured after 24 hrs by Western blot analysis; format: functional, cell-based; in short: as §3
[20] = tested on: KB-VIN; test: Induction of apoptosis in human KB-VIN cells assessed as increase in cleaved caspase-9 expression at 0.1 uM measured after 24 hrs by Western blot analysis; format: functional, cell-based; in short: as §3
[21] = tested on: KB-VIN; test: Induction of apoptosis in human KB-VIN cells assessed as increase in activated gammaH2AX expression at 0.1 uM measured after 48 hrs by Western blot analysis; format: functional, cell-based; in short: as §3
[22] = target: T2, Tubulin (Homo sapiens); test: Induction of microtubule disruption in human KB-VIN cells assessed as polymerized fraction at 0.01 uM measured after 16 hrs by SDS-PAGE analysis (reference value: 23.1 to 25.5%); format: cell-based; in short: as §4
[23] = target: T2, Tubulin (Homo sapiens); test: Induction of microtubule disruption in human KB7D cells at 1 uM measured after 24 hrs by DAPI staining based deconvolution fluorescence microscopic analysis; format: cell-based; in short: as §2
[24] = tested on: KB-VIN; test: Induction of apoptosis in human KB-VIN cells assessed as increase in cleaved PARP expression at 0.1 uM measured after 48 hrs by Western blot analysis; format: functional, cell-based; in short: as §3
[25] = target: T2, Tubulin (Homo sapiens); test: Induction of microtubule disruption in human KB7D cells assessed as polymerized fraction at 1 uM measured after 16 hrs by SDS-PAGE analysis (reference value: 26.4 to 29%); format: cell-based; in short: as §4
[26] = target: T2, Tubulin (Homo sapiens); test: Induction of microtubule disruption in human KB-VIN cells assessed as polymerized fraction at 1 uM measured after 16 hrs by SDS-PAGE analysis (reference value: 23.1 to 25.5%); format: cell-based; in short: as §4
[27] = tested on: KB-VIN; test: Induction of apoptosis in human KB-VIN cells assessed as increase in cleaved caspase-8 expression at 0.1 uM measured after 48 hrs by Western blot analysis; format: functional, cell-based; in short: as §3
[28] = tested on: KB-VIN; test: Induction of apoptosis in human KB-VIN cells assessed as increase in cleaved caspase-8 expression at 0.01 to 0.5 uM by Western blot analysis; format: functional, cell-based; conditions: dose 0.01-0.5 µM; in short: as §3
[29] = tested on: KB-VIN; test: Induction of apoptosis in human KB-VIN cells assessed as increase in cleaved PARP expression at 0.01 to 0.5 uM by Western blot analysis; format: functional, cell-based; conditions: dose 0.01-0.5 µM; in short: as §3
[30] = tested on: KB-VIN; test: Induction of apoptosis in human KB-VIN cells assessed as increase in cleaved caspase-3 expression at 0.01 to 0.5 uM by Western blot analysis; format: functional, cell-based; conditions: dose 0.01-0.5 µM; in short: as §3
[31] = tested on: KB-VIN; test: Induction of apoptosis in human KB-VIN cells assessed as increase in cleaved caspase-9 expression at 0.01 to 0.5 uM by Western blot analysis; format: functional, cell-based; conditions: dose 0.01-0.5 µM; in short: as §3
[32] = tested on: KB7D; test: Induction of apoptosis in human KB7D cells assessed as increase in activated gammaH2AX expression at 0.1 uM measured after 24 hrs by Western blot analysis; format: functional, cell-based; in short: as §3
[33] = tested on: KB7D; test: Induction of apoptosis in human KB7D cells assessed as increase in activated gammaH2AX expression measured after 24 hrs by Western blot analysis; format: functional, cell-based; in short: as §3

Chain of Histone deacetylase 2 (Q92769 whole entry, the tested form may be a part): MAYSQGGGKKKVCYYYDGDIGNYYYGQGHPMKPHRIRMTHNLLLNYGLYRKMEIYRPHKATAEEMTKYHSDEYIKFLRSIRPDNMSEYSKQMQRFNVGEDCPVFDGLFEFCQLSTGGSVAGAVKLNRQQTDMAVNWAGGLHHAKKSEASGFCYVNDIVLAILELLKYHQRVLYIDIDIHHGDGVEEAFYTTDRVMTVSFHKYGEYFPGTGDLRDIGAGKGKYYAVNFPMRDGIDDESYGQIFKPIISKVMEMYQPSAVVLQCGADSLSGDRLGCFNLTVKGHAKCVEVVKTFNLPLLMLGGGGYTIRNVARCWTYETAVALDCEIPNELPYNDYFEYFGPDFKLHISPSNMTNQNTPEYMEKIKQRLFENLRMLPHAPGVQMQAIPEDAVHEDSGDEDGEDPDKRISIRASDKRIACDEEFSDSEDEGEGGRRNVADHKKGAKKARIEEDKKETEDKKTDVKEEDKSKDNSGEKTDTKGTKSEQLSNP
Chain of Histone deacetylase 3/Nuclear receptor corepressor 2 (HDAC3/NCoR2) (O15379 whole entry): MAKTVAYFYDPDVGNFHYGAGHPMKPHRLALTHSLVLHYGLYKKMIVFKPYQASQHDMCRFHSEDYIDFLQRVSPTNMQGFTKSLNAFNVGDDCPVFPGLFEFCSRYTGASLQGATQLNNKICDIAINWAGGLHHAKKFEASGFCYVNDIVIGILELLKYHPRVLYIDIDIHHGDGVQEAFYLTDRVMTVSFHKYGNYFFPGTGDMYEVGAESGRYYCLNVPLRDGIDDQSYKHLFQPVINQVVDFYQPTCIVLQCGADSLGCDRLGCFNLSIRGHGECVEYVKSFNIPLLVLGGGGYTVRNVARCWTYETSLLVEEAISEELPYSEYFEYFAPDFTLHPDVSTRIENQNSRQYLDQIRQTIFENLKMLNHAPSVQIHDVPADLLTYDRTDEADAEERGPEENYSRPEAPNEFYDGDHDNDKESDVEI
Chain of Histone deacetylase 3/Nuclear receptor corepressor 2 (HDAC3/NCoR2) (Q9Y618 whole entry, further chain): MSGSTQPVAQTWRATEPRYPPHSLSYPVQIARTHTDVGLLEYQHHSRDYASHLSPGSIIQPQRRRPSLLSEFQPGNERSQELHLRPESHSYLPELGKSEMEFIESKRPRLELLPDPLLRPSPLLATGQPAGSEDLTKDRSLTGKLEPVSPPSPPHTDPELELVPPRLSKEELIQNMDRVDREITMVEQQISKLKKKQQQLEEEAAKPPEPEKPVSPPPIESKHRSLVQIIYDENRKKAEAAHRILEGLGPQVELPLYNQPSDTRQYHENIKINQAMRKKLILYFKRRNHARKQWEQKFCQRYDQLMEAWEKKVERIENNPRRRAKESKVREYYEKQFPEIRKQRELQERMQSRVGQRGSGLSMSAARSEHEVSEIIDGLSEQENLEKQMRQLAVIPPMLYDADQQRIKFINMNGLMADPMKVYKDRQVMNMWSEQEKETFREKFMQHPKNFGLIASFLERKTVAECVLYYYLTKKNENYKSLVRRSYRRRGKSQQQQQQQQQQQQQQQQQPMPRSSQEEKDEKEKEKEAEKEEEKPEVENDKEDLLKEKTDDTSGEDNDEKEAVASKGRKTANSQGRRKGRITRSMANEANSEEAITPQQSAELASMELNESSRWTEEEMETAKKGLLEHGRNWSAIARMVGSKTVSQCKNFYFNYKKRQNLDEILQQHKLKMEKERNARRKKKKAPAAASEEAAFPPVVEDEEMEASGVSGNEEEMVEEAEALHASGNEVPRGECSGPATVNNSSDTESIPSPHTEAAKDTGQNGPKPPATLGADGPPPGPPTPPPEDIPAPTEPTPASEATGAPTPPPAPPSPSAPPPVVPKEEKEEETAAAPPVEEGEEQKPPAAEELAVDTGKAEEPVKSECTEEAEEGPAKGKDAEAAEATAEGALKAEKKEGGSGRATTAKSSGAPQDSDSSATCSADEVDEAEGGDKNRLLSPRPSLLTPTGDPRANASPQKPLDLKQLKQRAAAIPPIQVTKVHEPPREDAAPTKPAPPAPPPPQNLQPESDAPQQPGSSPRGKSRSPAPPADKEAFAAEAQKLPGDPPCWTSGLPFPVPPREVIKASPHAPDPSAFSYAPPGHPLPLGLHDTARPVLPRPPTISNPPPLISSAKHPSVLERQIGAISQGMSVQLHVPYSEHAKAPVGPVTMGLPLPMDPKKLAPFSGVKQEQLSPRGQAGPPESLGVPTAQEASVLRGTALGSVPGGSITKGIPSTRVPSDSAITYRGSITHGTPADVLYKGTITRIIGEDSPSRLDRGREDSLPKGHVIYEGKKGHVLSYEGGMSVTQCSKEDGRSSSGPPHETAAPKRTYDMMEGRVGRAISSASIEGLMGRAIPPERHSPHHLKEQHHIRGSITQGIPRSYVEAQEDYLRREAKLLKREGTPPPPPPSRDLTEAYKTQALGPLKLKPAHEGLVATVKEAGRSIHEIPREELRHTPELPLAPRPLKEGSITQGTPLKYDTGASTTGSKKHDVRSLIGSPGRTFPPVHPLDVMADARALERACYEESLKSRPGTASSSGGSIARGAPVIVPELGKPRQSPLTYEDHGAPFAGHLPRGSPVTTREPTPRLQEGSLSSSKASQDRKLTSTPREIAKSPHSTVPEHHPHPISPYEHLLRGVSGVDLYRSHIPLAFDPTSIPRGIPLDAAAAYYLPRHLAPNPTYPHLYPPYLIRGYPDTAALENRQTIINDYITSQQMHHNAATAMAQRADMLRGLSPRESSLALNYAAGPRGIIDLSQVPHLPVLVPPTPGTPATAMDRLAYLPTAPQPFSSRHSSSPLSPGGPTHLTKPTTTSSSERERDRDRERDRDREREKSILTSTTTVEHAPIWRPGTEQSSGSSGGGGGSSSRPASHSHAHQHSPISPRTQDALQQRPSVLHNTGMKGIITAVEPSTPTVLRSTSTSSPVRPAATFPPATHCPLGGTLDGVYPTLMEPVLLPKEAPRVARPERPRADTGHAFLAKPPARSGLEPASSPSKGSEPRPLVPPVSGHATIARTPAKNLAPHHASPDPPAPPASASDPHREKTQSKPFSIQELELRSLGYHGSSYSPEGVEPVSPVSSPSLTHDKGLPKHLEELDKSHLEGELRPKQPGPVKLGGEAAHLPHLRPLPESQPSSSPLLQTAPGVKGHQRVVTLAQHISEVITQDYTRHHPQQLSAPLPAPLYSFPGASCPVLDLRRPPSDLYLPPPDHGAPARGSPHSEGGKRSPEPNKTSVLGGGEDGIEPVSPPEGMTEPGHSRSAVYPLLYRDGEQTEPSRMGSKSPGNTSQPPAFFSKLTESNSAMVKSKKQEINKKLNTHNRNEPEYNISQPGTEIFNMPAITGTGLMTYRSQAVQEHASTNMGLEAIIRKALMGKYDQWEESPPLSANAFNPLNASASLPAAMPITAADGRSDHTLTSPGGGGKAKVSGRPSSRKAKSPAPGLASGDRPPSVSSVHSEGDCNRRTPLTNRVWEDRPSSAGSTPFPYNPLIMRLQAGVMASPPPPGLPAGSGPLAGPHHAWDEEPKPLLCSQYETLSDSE
Chain of Histone deacetylase 1 (Q13547 whole entry, the tested form may be a part): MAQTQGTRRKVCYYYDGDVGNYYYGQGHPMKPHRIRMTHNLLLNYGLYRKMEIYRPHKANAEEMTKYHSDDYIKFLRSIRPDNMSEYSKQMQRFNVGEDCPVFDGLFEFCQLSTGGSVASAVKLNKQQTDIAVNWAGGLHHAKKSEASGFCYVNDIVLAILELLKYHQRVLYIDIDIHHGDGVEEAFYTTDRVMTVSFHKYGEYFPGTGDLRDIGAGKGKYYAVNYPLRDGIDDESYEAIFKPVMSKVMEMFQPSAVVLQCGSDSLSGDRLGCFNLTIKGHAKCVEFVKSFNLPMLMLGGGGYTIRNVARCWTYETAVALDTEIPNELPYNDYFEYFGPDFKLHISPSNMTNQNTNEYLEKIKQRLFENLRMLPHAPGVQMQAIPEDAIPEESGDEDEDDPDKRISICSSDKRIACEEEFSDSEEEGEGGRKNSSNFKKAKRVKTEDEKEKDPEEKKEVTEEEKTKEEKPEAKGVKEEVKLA

SMILES: COc1ccc(S(=O)(=O)Nc2ccccc2OCc2ccc(C(=O)Nc3ccccc3N)cc2)cc1
- IC50 [1]: 7920 nM
- IC50 [2]: > 10000 nM
- IC50 [3]: 5450 nM
- GI50 [4]: 62 nM
- GI50 [5]: 60 nM
- GI50 [6]: 42 nM
- IC50 [7]: 4950 nM

SMILES: CC[C@]1(O)C[C@H]2CN(CCc3c([nH]c4ccccc34)[C@@](C(=O)OC)(c3cc4c(cc3OC)N(C=O)[C@H]3[C@@](O)(C(=O)OC)[C@H](OC(C)=O)[C@]5(CC)C=CCN6CC[C@]43[C@@H]65)C2)C1 [VINCRISTINE]
- Activity [8]: Active
- Activity [9]: Active
- Activity [10]: Active
- Activity [11]: 30.4%
- Activity [12]: Active
- Activity [13]: Active
- Activity [14]: Active
- Activity [15]: 25.8%
- Activity [16]: 28.8%
- Activity [17]: Active
- Activity [18]: Active
- Activity [19]: Active
- Activity [20]: Active
- Activity [21]: Active
- GI50 [5]: 1.86 nM
- Activity [22]: 25.5%
- Activity [23]: Active
- Activity [24]: Active
- Activity [25]: 29.1%
- Activity [26]: 25.2%
- GI50 [6]: 219 nM
- Activity [27]: Active

SMILES: Nc1ccccc1NC(=O)c1ccc(CCc2ccccc2NS(=O)(=O)c2ccc(Br)cc2)cc1
- GI50 [5]: 124 nM

SMILES: Nc1ccccc1NC(=O)c1ccc(CCc2ccccc2NS(=O)(=O)c2ccc(Cl)cc2)cc1
- GI50 [5]: 448 nM

SMILES: COc1cc([C@@H]2c3cc4c(cc3[C@@H](O[C@@H]3O[C@@H]5CO[C@@H](C)O[C@H]5[C@H](O)[C@H]3O)[C@H]3COC(=O)[C@H]23)OCO4)cc(OC)c1O [ETOPOSIDE]
- GI50 [4]: 98600 nM
- GI50 [5]: 8390 nM
- Activity [33]: Active

SMILES: COc1ccc(S(=O)(=O)Nc2cccc(CCc3ccc(C(=O)Nc4ccccc4N)cc3)c2)cc1
- GI50 [5]: 678 nM

Now from value to molecule, other results behind:

- IC50 [1]: 1750 nM
- IC50 [2]: > 10000 nM
- IC50 [3]: > 10000 nM
- GI50 [5]: 66 nM
- IC50 [7]: 9080 nM
SMILES: COc1ccc(S(=O)(=O)Nc2ccccc2CCc2ccc(C(=O)Nc3cc(F)ccc3N)cc2)cc1
- Activity [28]: Active
- Activity [29]: Active
- Activity [30]: Active
- GI50 [4]: 12 nM
- Activity [31]: Active
- GI50 [6]: 29 nM

- GI50 [5]: 801 nM
SMILES: COc1ccc(S(=O)(=O)Nc2cccnc2Nc2ccc(O)cc2)cc1 [ABT-751]
- GI50 [4]: 444 nM
- Activity [32]: Active
- GI50 [6]: 2070 nM

- GI50 [5]: > 10000 nM
SMILES: Nc1ccccc1NC(=O)c1ccc(CCc2ccccc2)cc1

- GI50 [5]: 884 nM
SMILES: Nc1ccccc1NC(=O)c1ccc(CCc2ccccc2NS(=O)(=O)c2ccc(F)cc2)cc1

- GI50 [5]: 660 nM
SMILES: COc1ccc(S(=O)(=O)Nc2ccccc2/C=C/c2ccc(C(=O)Nc3ccccc3N)cc2)cc1

- IC50 [1]: 2550 nM
- IC50 [2]: > 10000 nM
- IC50 [3]: 1190 nM
- GI50 [5]: 23 nM
- IC50 [7]: > 10000 nM
SMILES: COc1ccc(S(=O)(=O)Nc2ccccc2CCc2ccc(C(=O)Nc3ccccc3N)cc2)cc1
- Activity [28]: Active
- Activity [29]: Active
- Activity [30]: Active
- GI50 [4]: 22 nM
- Activity [31]: Active
- GI50 [6]: 31 nM
